ChEMBL document CHEMBL1155457, “Discovery of the dual orexin receptor antagonist [(7R)-4-(5-chloro-1,3-benzoxazol-2-yl)-7-methyl-1,4-diazepan-1-yl][5-methyl-2-(2H-1,2,3-triazol-2-yl)phenyl]methanone (MK-4305) for the treatment of insomnia” (J Med Chem, 2010)
Calls of active or inactive are those of the source. The calls are words filed in the database; no cut-off is given here.

What was measured:
[1] = target: T1, Orexin/Hypocretin receptor type 1 (Homo sapiens, UniProt O43613); assay: Displacement of [3H]N-cyclobutyl-5-methyl-N-(2-(1-methyl-1H-benzo[d]imidazol-2-ylthio)ethyl)-2-(2H-1,2,3-triazol-2-yl)benzamide from human OX1R expressed in CHO cells after 20 hrs by scintillation counting; assay type: cell-based
T1 sequence (O43613 whole entry): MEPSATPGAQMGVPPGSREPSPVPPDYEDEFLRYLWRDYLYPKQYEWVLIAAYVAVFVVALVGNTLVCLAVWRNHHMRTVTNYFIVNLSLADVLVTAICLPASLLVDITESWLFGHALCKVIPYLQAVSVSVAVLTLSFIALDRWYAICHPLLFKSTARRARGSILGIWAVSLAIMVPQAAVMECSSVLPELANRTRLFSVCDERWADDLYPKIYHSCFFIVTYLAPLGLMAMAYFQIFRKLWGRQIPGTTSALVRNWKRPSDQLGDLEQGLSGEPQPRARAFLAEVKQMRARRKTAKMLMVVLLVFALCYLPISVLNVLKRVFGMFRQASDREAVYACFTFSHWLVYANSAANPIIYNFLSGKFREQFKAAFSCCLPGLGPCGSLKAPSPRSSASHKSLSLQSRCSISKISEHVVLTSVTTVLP

[2] = target: T1, Orexin/Hypocretin receptor type 1; assay: Antagonist activity at human OX1R expressed in CHO cells assessed as inhibition of orexin-A-induced intracellular calcium mobilization after 5 mins by FLIPR assay; assay type: functional, cell-based
Liver microsomes = assay: Idiosyncratic toxicity in human liver microsomes assessed GSH-derived reactive electrophilic adduct formation at 10 uM after 60 mins by UPLC/HRMS analysis relative to labetalol; design: species or system Microsome; conditions: 1 h
In short: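 Pooled human liver microsomes (1 mg/mL protein) were incubated 60 min at 37 °C in 100 mM potassium phosphate pH 7.4. The mix held 10 μM compound, 1 mM MgCl2, 1 mM EDTA, 5 mM GSH and 1 mM NADPH. After quenching, GSH adducts were detected by UPLC/HRMS. Summed adduct peak areas were divided by the labetalol internal-standard area.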

[3] = Clearance in dog at 0.5 mg/kg, iv; assay type: ADME, organism-based, Canis lupus familiaris; design: dose 0.5 mg/kg, route intravenous; conditions: in vivo
In short: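 Dogs received an IV dose with DMSO as vehicle (n = 3). Clearance was derived from plasma pharmacokinetics.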

[4] = Oral bioavailability in dog at 3 mg/kg; assay type: ADME, organism-based, Canis lupus familiaris; conditions: in vivo
[5] = target: T1, Orexin/Hypocretin receptor type 1; assay: Displacement of [3H](S)-N-(biphenyl-2-yl)-1-(2-(1-methyl-1H-benzo[d]imidazol-2-ylthio)acetyl)pyrrolidine-2-carboxamide from human OX1R expressed in CHO cells after 3 hrs by scintillation counting; assay type: cell-based
Orexin receptor type 2 [6] = target: T2, Orexin receptor type 2 (Homo sapiens, UniProt O43614); assay: Displacement of [3H](S)-N-(2-(1H-pyrrol-1-yl)phenyl)-1-(2-(1-methyl-1H-benzo[d]imidazol-2-ylthio)acetyl)pyrrolidine-2-carboxamide from human OX2R expressed in CHO cells after 3 hrs by scintillation counting; assay type: cell-based
T2 sequence (O43614 whole entry): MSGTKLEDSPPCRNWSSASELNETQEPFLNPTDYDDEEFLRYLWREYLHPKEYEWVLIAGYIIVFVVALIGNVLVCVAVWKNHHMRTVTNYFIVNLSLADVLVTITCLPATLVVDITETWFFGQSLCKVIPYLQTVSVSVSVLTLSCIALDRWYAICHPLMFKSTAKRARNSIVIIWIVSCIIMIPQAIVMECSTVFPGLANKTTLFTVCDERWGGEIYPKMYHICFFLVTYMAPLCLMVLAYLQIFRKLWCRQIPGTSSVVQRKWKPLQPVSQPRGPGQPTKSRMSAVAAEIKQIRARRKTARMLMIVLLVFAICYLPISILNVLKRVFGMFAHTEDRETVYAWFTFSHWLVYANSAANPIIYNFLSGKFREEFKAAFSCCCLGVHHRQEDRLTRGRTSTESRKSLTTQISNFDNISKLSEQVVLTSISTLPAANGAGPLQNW

Orexin receptor type 2 [7] = target: T2, Orexin receptor type 2; assay: Antagonist activity at human OX2R expressed in CHO cells assessed as inhibition of orexin-A-induced intracellular calcium mobilization after 5 mins by FLIPR assay; assay type: functional, cell-based
[8] = Oral bioavailability in rat at 10 mg/kg; assay type: ADME, organism-based; conditions: in vivo
[9] = Clearance in rat at 10 mg/kg, iv; assay type: ADME, organism-based; design: dose 10 mg/kg, route intravenous; conditions: in vivo
Rattus norvegicus [10] = assay: Antiinsomnic activity in Sprague-Dawley rat assessed as decrease in active wake duration at 10 mg/kg/day, po […]; assay type: functional, organism-based
In short: (§1)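 Rats carried telemetry implants recording ECoG/EMG (sampled at 500 Hz) and had recovered at least 2 weeks after surgery. They were on a 12:12 light cycle with lights off at 04:00. After 2 days of vehicle habituation, four rats were dosed by oral gavage in 20% aqueous TPGS at 09:00, 5 h into the active phase. The design was a one-week crossover against vehicle. Recording ran 23 h; stages were auto-scored in 30-min bins, averaged over 7 days and compared by mixed-model ANOVA at each time point.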

Rattus norvegicus [11] = assay: Antiinsomnic activity in Sprague-Dawley rat assessed as increase in rapid-eye movement at 10 mg/kg/day, po measured with 3 to 4 hrs post last dose; assay type: functional, organism-based; in short: as §1
Rattus norvegicus [12] = assay: Antiinsomnic activity in Sprague-Dawley rat assessed as increase in delta sleep duration at 10 mg/kg/day, po measured with 3 to 4 hrs post last dose; assay type: functional, organism-based; in short: as §1
[13] = Fraction unbound in rat plasma; assay type: ADME, cell-free
[14] = Drug level in Sprague-Dawley rat CSF at 10 mg/kg/day, po after 1 hr; assay type: ADME, organism-based, Cerebrospinal fluid; design: route oral; conditions: read-out: Drug uptake
[15] = Lipophilicity, log P of the compound; assay type: physicochemical; conditions: octanol/water
Rattus norvegicus [16] = assay: Antiinsomnic activity in Sprague-Dawley rat assessed as decrease in light sleep duration at 10 mg/kg/day, po measured with 3 to 4 hrs post last dose; assay type: functional, organism-based; in short: as §1
[17] = Drug level in Sprague-Dawley rat plasma at 10 mg/kg/day, po after 1 hr; assay type: ADME, organism-based; design: route oral; conditions: read-out: Drug uptake

Ki [1] [nM] | IC50 [2] [nM] | clearance [3] [mL/min/kg] | bioavailability [4] [%] | Ki [5] [nM] | Ki (Orexin receptor type 2 [6]) [nM] | IC50 (Orexin receptor type 2 [7]) [nM] | bioavailability [8] [%] | clearance [9] [mL/min/kg] | fraction unbound [13] | concentration at 1 h [14] [nM] | logP [15] | concentration at 1 h [17] [nM] | Structure (SMILES) | Ratio (Liver microsomes) | Activity (Rattus norvegicus [10]) | Activity (Rattus norvegicus [11]) | Activity (Rattus norvegicus [12]) | Activity (Rattus norvegicus [16])
1.8 | 28 | 4.9 | 15 | 1.8 | 0.25 | 32 | – | – | – | – | – | – | C[C@@H]1CCN(c2cnc3cc(F)c(F)cc3n2)CCN1C(=O)c1ccccc1-n1nccn1 | 3.7 | – | – | – | –
0.78 | 24 | 9.2 | – | 0.78 | 0.28 | 28 | – | – | – | – | – | – | C[C@@H]1CCN(c2ncc3c(n2)CCCC3)CCN1C(=O)c1ccccc1-n1nccn1 | 0.7 | – | – | – | –
0.39 | 30 | 6 | < 5 | 0.39 | 0.36 | 30 | – | – | – | – | – | – | Cc1ccc(-n2nccn2)c(C(=O)N2CCN(c3ncc4ccccc4n3)CC[C@H]2C)c1 | – | – | – | – | –
– | – | 5.2 | 37 | – | – | – | 47 | 33 | 0.03 | 1000 | 3 | 20 | Cc1ccc(-n2nccn2)c(C(=O)N2CCN(c3ncc4cc(F)ccc4n3)CC[C@H]2C)c1 | – | Active | Active | Active | Active
